Test results: the EternaBench riboswitch data

System: MS2 coat protein
Assay: apparent Kd, MS2 coat protein; higher = weaker binding; RNA-MaP array; FMN 200 µM where present
In short: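 Stalled E. coli RNA polymerase produced the designs on Illumina sequencing-chip clusters. SNAP-549-labelled MS2 coat protein was added from 0.7 or 1.5 nM, doubling to 3 µM, without and then with constant ligand, in 100 mM Tris-HCl pH 7.5, 80 mM KCl, 4 mM MgCl2, BSA, DTT, yeast tRNA and Tween-20. The apparent Kd is the median of filtered per-cluster fits of green signal normalised to red-channel RNA signal and control-cluster median Fmax.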

[1] = designed as: ON switch for flavin mononucleotide, no ligand
[2] = ligand present: flavin mononucleotide, designed as: ON switch for flavin mononucleotide
[3] = designed as: OFF switch for flavin mononucleotide, no ligand
[4] = ligand present: flavin mononucleotide, designed as: OFF switch for flavin mononucleotide

GUGGUCAGACAUGAGGAUCACCCAUGUGGAAUAAAUAAGGGACAGGAUAUUCAAUAUAGGAUAUAGAAGAAGGGUUGGUUGGUG
apparent Kd [1]: 96.1 nM
apparent Kd [2]: 125 nM

GCCGUAAGUGUGAGGAUAUACCUAUGGAUACAUAGGUAGAAGGCACAUGAGGAUCACCCAUGUCCUUAAUCGGC
apparent Kd [3]: 247 nM
apparent Kd [4]: 267 nM

AACCGGGAGAAGCAGGAUAUUGCCUCUUCAACAUGAGGAUCACCCAUGUAAGUAAAUUGACGAUACAAGAAGGGCUGCUCCUUAC
apparent Kd [1]: 118 nM
apparent Kd [2]: 38.1 nM

CCCUCACAUGAGGAUCACCCAUGUUAGGAUAUCUACCAGGAGCCUAAAAUGGCCCAACGGAGAAGGAACGUGCA
apparent Kd [3]: 19.8 nM
apparent Kd [4]: 18.6 nM

GUCAGCUCGUGAGGAUAUACAACACUGCUUCGGCAGUGUAUUAAGAUCACAUGAGGAUCACCCAUGUAGAAGGCGCGAGCUGAU
apparent Kd [3]: 13.3 nM
apparent Kd [4]: 243 nM

GGGCUGUCAGGAUAUGGGCCCGGGUUUGAAAGGGCCCGGGCCCAGAAGGGACAUGAGGAUCACCCAUGUGGCCC
apparent Kd [3]: 36.3 nM
apparent Kd [4]: 36.4 nM

AGCAGACGAGGAUAUAGAUGGAAUGACAUGAGGAUCACCCAUGUGAUCGAUCUAUUUGAUUUAGAAGGUGUCUGCU
apparent Kd [3]: 12.5 nM
apparent Kd [4]: 15.1 nM

AGUAUACAUGAGGAUCACCCAUGUCAGUAACUGACAGGAUAUGCGUUGCAUCACUGUAAUGCAGAAGGGUCUUGUA
apparent Kd [1]: 507 nM
apparent Kd [2]: 115 nM

GUCAGCUCGUGAGGAUAUACAACACUGCUUCGGCAGUGUACUAAGAUCACAUGAGGAUCACCCAUGUAGAAGGCACGAGCUGAU
apparent Kd [3]: 14.6 nM
apparent Kd [4]: 246 nM

UACAUGAGGAUCACCCAUGUUUUGUCGUGUAUGGUAUUUAUCUAGGAUAUCAAUGAAUUUAUUUAUGAGAAGGAGAAUAUUAAU
apparent Kd [3]: 40 nM
apparent Kd [4]: 37.5 nM

UGUGUUGCGCAGGAUAUGCUGGACAUGAGAGCUGCAGAAGGGCGAACAUGAGGAUCACCCAUGUUUUCCUCGGC
apparent Kd [3]: 14.1 nM
apparent Kd [4]: 14.6 nM

UAUAUAUAGGCAGGAUAUACAUGUAUAUAUAAUAUAUUAUAUAAUAUUACAUGAGGAUCACCCAUGUAGAAGGGCCAUAAUAUA
apparent Kd [3]: 48.3 nM
apparent Kd [4]: 66.9 nM

AUGGCUAAUGAGAAGGUGUAUAUAAAUUAUAUACAAGGAUAUCGGUCAAGCAUGAAAACAUGAGGAUCACCCAUGUUAAGCCAU
apparent Kd [1]: 8.11 nM
apparent Kd [2]: 7.01 nM

GUACAGAGGGAGAAGGGCUAGGAGGUCCAGCUUAUGUGUGUUGCAACAUGAGGAUCACCCAUGUAGCAGGAUAUCCCUCGUACA
apparent Kd [3]: 40.2 nM
apparent Kd [4]: 257 nM

AUUUCAAUCUAUACUAUACAAACAACAUGAGGAUCACCCAUGUAGGAUAUCGUAUGUAUCAACUACGAGAAGGACAUAAUCUUA
apparent Kd [3]: 13.7 nM
apparent Kd [4]: 13.4 nM

CUCCGUGGCGAGAAGGACGGAAUUUAAGGUUCUGUAGGAUAUCGAAACAUGAGGAUCACCCAUGUAUUGAUCGGGUGCAGUGUG
apparent Kd [3]: 26.9 nM
apparent Kd [4]: 32.2 nM

UUUAAACAGUCAGGAUAUGUAACGCACAACGGCGCAGAAGGGACAUGAGGAUCACCCAUGUUAUGGUUCUGGUACUAUGACGUU
apparent Kd [3]: 18.4 nM
apparent Kd [4]: 22.9 nM

AGCUGUGGCCGAGGAUAUCACGAACCAUGGAAAACCAUGGAAAUUCUACAUGAGGAUCACCCAUGUGAGAAGGCGGUCUCAGCA
apparent Kd [3]: 18.1 nM
apparent Kd [4]: 17.2 nM

GGUGGACAUGAGGAUCACCCAUGUGAGGAUAUCGGCUAUCUUCUCGCUGUCGGUUGCUCGAGAAGGCACAUUGU
apparent Kd [3]: 70.6 nM
apparent Kd [4]: 86.7 nM

GCGUAUUAGGUGUAGCUAGUCAUUCAAGAAGGGUGGAGAACAUGAGGAUCACCCAUGUAGUUUAUACAGGAUAUUGAUAUACGC
apparent Kd [1]: 489 nM
apparent Kd [2]: 101 nM

UUGUUACAUGAGGAUCACCCAUGUGAGGAUAUGGCCCGCCCGGCGUGAGCUGGUUUUGUCAGAAGGCGCGUGGG
apparent Kd [3]: 111 nM
apparent Kd [4]: 159 nM

AAGAUACAUGAGGAUCACCCAUGUGAGGAUAUGUGUAUCCCUAAAAAAGUGUGGGACCACAGAAGGUACUUGGA
apparent Kd [3]: 61.7 nM
apparent Kd [4]: 55.4 nM

GUAGCUUAUGAGAAGGCGAUCAUGAAACAUGAUCGAGGAUAUCAUGUAAACAUGAGGAUCACCCAUGUAUGGGUAUUAUGCUAC
apparent Kd [1]: 313 nM
apparent Kd [2]: 42.9 nM

AUCAUGCUCAAGAAGGACAUGAGGAUCACCCAUGUAGGAUAUUGGGCGGUCACUUCUAGCUUGUGUGUAUCUGAAUACUCCAGG
apparent Kd [1]: 20.4 nM

UUUAGUUGCGGGCAGGAUAUGUAUUAAAAUACAUGAGGAUCACCCAUGUGCGGGUGUAACACCCGACAGAAGGGCCAAUCGCGAC
apparent Kd [1]: 388 nM
apparent Kd [2]: 28.6 nM

GCAUACAUUCGAGGAUAUCGGUGAACAAAUUAACGAGAAGGCGAUAUAAUUUUUAAACUUAUAGACAUGAGGAUCACCCAUGUA
apparent Kd [1]: 23.7 nM
apparent Kd [2]: 20.6 nM

UUCGGCGCAGGAUAUGCGGUUCUGUGUUGAAUCGGCGCGGGACAUGAGGAUCACCCAUGUAGAAGGGUGUUGGG
apparent Kd [3]: 361 nM
apparent Kd [4]: 287 nM

CUGUUAUUGAUCCAUUUUUUCAACAUGAGGAUCACCCAUGUGCAGGAUAUCGUGAUUAUUAUCAACGAGAAGGGCAGAUUCACG
apparent Kd [3]: 74 nM
apparent Kd [4]: 178 nM

UGAGAUCGGGCAGGAUAUCGACAUGAGGAUCACCCAUGUGGGUUAUACUUCCCGCAUGGCUGUGGCGAGAAGGGCCCGGACCAU
apparent Kd [3]: 395 nM
apparent Kd [4]: 83.1 nM

CGCGAAAACAUAGGAUAUUGUUACAUGAGGAUCACCCAUGUCAACCAUGUAGCUCGAAUUGUUGUCAAGAAGGAUGAGGUCGCG
apparent Kd [1]: 18.4 nM
apparent Kd [2]: 22 nM

ACGUUCAAAGGAUAUACAUGAGGAUCACCCAUGUCCGUCAUGCAAGCGACGGUUUGCUGUAGAAGGUUGAACGC
apparent Kd [3]: 22.4 nM
apparent Kd [4]: 114 nM

GCCAGGAUGUGAGGAUAUGCUGAGGAUAACUCAGCAGAAGGCACAUGAGGAUCACCCAUGUAAACUUAUAAUAAAUACCCUGGC
apparent Kd [3]: 13 nM
apparent Kd [4]: 28.4 nM

UAAUAAAGUGUGAGGAUAUGCUGGUCCUUGGAUCAGCAGAAGGCACAUGAGGAUCACCCAUGUAAUAUAUAUAU
apparent Kd [3]: 87.7 nM
apparent Kd [4]: 223 nM

GCCAUCAUAUGAGGAUAUGACACCGAAACGGUGUCAGAAGGCAUGUCGAUAGACAUGAGGAUCACCCAUGUAUAAAUGAUGGCA
apparent Kd [1]: 780 nM
apparent Kd [2]: 118 nM

ACUGGUCGAGGAUAUGCAAUCGUGCUUCGGCACGUAAGGUCACAUGAGGAUCACCCAUGUAGAAGGCGACCAGU
apparent Kd [3]: 17.2 nM
apparent Kd [4]: 36.4 nM

CGUGACUCAGGAUAUCUAUAAUAUCACAUGAGGAUCACCCAUGUCCAGCAAUAGCUGGAGGGAGAAGGGAGUCACG
apparent Kd [3]: 140 nM
apparent Kd [4]: 54.9 nM

AAUGAGCUAGGAUAUACAUGAGGAUCACCCAUGUAAAAUAGGUCAUGGAGGAACCACUGUAGAAGGAGCAGGGC
apparent Kd [3]: 45.4 nM
apparent Kd [4]: 72.1 nM

UGUGCGUAUGUGAGGAUAUGCUGGUCCUUGGCUCGGCAGAAGGCACAUGAGGAUCACCCAUGUGGUGUCGUACA
apparent Kd [3]: 227 nM
apparent Kd [4]: 37.5 nM

CGAUCGUGUAGAGGAUAUGUUAUACAUGAGGAUCACCCAUGUGAGGUGGAAAUAUUUAAUUACAUACAGAAGGCUACACGAUCG
apparent Kd [3]: 269 nM
apparent Kd [4]: 227 nM

AAAAGACAUGAGGAUCACCCAUGUGAAAACGUGCAAGGAUAUGUGUGGAAACCGUACUAUACAGAAGGUGUGUGUC
apparent Kd [1]: 32 nM
apparent Kd [2]: 41.8 nM

GGUGCAUAUGAGAAGGCGAUCAUGAAACAUGAUCGAGGAUAUCAUGUAAACAUGAGGAUCACCCAUGUAUGGGAAAAGUGCAUC
apparent Kd [1]: 85.4 nM
apparent Kd [2]: 10.7 nM

UUGGACGUCGUAGGAUAUGUAGGAUAUUCAUACAUGAGGAUCACCCAUGUUGACAUGGAAGAAGGACAGAAGGACGAUGUCCAU
apparent Kd [1]: 8.63 nM
apparent Kd [2]: 4.56 nM

UUAAUGUGAGGAUAUCAAGAGAGAAAGAGUAAUGGUAAAUAUGAGAAGGCACAUGAGGAUCACCCAUGUUCUUC
apparent Kd [3]: 15.9 nM
apparent Kd [4]: 15.5 nM

UCAUUUCUGUUAGGAUAUUAAAACAUGACGAUACAUGAGGAUCACCCAUGUUAAGAAGGAACAAAUACAUAUAAUGCAAUGUUC
apparent Kd [3]: 12.5 nM
apparent Kd [4]: 10.7 nM

GUGUACAGAGGAUAUACAUAAGCAUGGAAACAUGCAACCUCACAUGAGGAUCACCCAUGUAGAAGGCUGUACAC
apparent Kd [3]: 161 nM
apparent Kd [4]: 65.3 nM

AGCUGGAGAGGAUAUACGUAGGUAAAAAAAGUCUGAUAACUACAUGAGGAUCACCCAUGUAGAAGGCUCUGGCA
apparent Kd [3]: 16 nM
apparent Kd [4]: 43.8 nM

UUUUAGGUAGGAUAUACAUUUUUUUUAUUAUCCUCAUUAUUACAUGAGGAUCACCCAUGUAGAAGGACCAUUUU
apparent Kd [3]: 215 nM
apparent Kd [4]: 341 nM

GGAUAGGACAAAGGAUAUACGUGCUAGAGAUACUAGCAAAAUUUCCUCACAUGAGGAUCACCCAUGUAGAAGGCUGUCCUAUCG
apparent Kd [3]: 6.93 nM
apparent Kd [4]: 14.7 nM
